Assay [1] concerns the target G protein-coupled receptor kinase 6 (Homo sapiens) (UniProt P43250). The assay is described as follows: Inhibition of recombinant full length human GRK6 assessed as residual activity at 10 uM using casein as substrate at 40 mins in presence of [gamma-33ATP] by scintillation counting based radiometry assay relative to control.
Assay [2] deals with Mitogen-activated protein kinase kinase kinase 9 (Homo sapiens) (UniProt P80192). The assay is described as follows: Inhibition of recombinant human MLK1 (134 to 414 residues) assessed as residual activity at 10 uM using casein as substrate incubated for 40 mins in presence of [gamma-33ATP by scintillation counting based radiometry assay relative to control.
In assay [3] the target is Receptor-interacting serine/threonine-protein kinase 2 (Homo sapiens) (UniProt O43353). As to the kind of experiment: Inhibition of recombinant human RIPK2 (1 to 299 residues) assessed as residual activity at 10 uM using myelin basic protein as substrate incubated for 120 mins in presence of [gamma33P]ATP by scintillation counting based radiometry assay relative to control.

The target in assay [4] is Dual specificity mitogen-activated protein kinase kinase 3 (Homo sapiens) (UniProt P46734). As to the kind of experiment: Inhibition of recombinant human MKK3 assessed as residual activity at 10 uM by scintillation counting based radiometry assay relative to control.
Assay [5] concerns the target 5'-AMP-activated protein kinase catalytic subunit alpha-2 (Homo sapiens) (UniProt P54646). As to the kind of experiment: Inhibition of recombinant full length human AMPKalpha2 assessed as residual activity at 10 uM using AMARAASAAALAR as substrate incubated for 40 mins in presence of [gamma-33ATP] by scintillation counting based radiometry assay relative to control.

Assay [6] has as its system A549. As to the kind of experiment: Inhibition of hippo signalling protein in human A549 cells cotransfected with CTGF promoter-driven firefly luciferase and CMV promoter-driven renilla luciferase gene incubated for 24 hrs by dual-luciferase gene assay. Format: cell-based. The essentials:
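Dual-luciferase reporter read-out in A549-CTGF cells after 24 h culture with compound. Firefly luciferase is expressed relative to DMSO-treated cells, set as 1. Screening used 10 µM. Values are mean ± SEM of three independent experiments.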

Assay [7] relates to Hepatocyte growth factor receptor (Homo sapiens), P08581 [D1228N]. As to the kind of experiment: Inhibition of recombinant human MET A1209G/V1290L/D1246N mutant (974 to end residues) assessed as residual activity at 10 uM using KKKGQEEEYVFIE as substrate incubated for 40 mins in presence of [gamma-33ATP by scintillation counting based radiometry assay relative to control.
The target in assay [8] is Mitogen-activated protein kinase 12 (Homo sapiens) (UniProt P53778). As to the kind of experiment: Inhibition of recombinant human full length SAPK3 assessed as residual activity at 10 uM using myelin basic protein as substrate incubated for 40 mins in presence of [gamma33P]ATP by scintillation counting based radiometry assay relative to control.
In assay [9] the target is Serine/threonine-protein kinase SIK2 (Homo sapiens) (UniProt Q9H0K1). The assay is described as follows: Inhibition of recombinant human SIK2 (1 to 276 residues) assessed as residual activity at 10 uM using KKKVSRSGLYRSPSMPENLNRPR as substrate incubated for 40 mins in presence of [gamma33P]ATP by scintillation counting based radiometry assay relative to control.
In assay [10] the target is Ephrin type-B receptor 1 (Homo sapiens) (UniProt P54762). As to the kind of experiment: Inhibition of recombinant human EphB1 (564 to end residues) assessed as residual activity at 10 uM using KVEKIGEGTYGVVYK as substrate at 40 mins in presence of [gamma-33ATP] by scintillation counting based radiometry assay relative to control.
In assay [11] the target is Serine/threonine-protein kinase 3 (Homo sapiens) (UniProt Q13188). The assay is described as follows: Inhibition of recombinant human MST2 (2 to end residues) assessed as residual activity at 10 uM using myelin basic protein as substrate measured after 40 mins in presence of [gamma33P]ATP by scintillation counting based radiometry assay relative to control.
The target of assay [12] is Hepatocyte growth factor receptor (Homo sapiens) (UniProt P08581). The assay is described as follows: Inhibition of recombinant human MET A1209G/V1290L mutant (974 to end residues) assessed as residual activity at 10 uM using KKKGQEEEYVFIE as substrate incubated for 40 mins in presence of [gamma-33ATP by scintillation counting based radiometry assay relative to control.

In assay [13] the target is Ephrin type-A receptor 7 (Homo sapiens) (UniProt Q15375). The assay is described as follows: Inhibition of recombinant human EphA7 (613 to 909 residues) assessed as residual activity at 10 uM using KTFCGTPEYLAPEVRREPRILSEEEQEMFRDFDYIADWC as substrate at 40 mins in presence of [gamma-33ATP] by scintillation counting based radiometry assay relative to control.
Assay [14] relates to A549. As to the kind of experiment: Inhibition of hippo signalling protein in human A549 cells cotransfected with CTGF promoter-driven firefly luciferase and CMV promoter-driven renilla luciferase gene assessed as increase in CTGF expression at 10 uM incubated for 24 hrs by dual-luciferase gene assay relative to control.
Assay [15] deals with Serine/threonine-protein kinase B-raf (Homo sapiens) (UniProt P15056). The assay is described as follows: Inhibition of recombinant full length human B-Raf (416 to end residues) assessed as residual activity at 10 uM using myelin basic protein substrate incubated for 40 mins in presence of [gamma-33ATP] by scintillation counting based radiometry assay relative to control.
In assay [16] the target is Homeodomain-interacting protein kinase 1 (Homo sapiens) (UniProt Q86Z02). The assay is described as follows: Inhibition of human HIPK1 (158 to 555 residues) assessed as residual activity at 10 uM using myelin basic protein as substrate after 40 mins by [gamma-33ATP] radiometric assay relative to control.
The target of assay [17] is Dual specificity protein kinase CLK1 (Homo sapiens) (UniProt P49759). As to the kind of experiment: Inhibition of recombinant human CLK1 (130 to end residues) assessed as residual activity at 10 uM using ERMRPRKRQGSVRRRV as substrate incubated 40 mins in presence of [gamma-33ATP] by scintillation counting based radiometry assay relative to control.
Assay [18] concerns Angiopoietin-1 receptor (Homo sapiens), Q02763 [Q939H,Q940H]. The assay is described as follows: Inhibition of recombinant human TIE2 Q939H/Q940H mutant (771 to end residues) assessed as residual activity at 10 uM using EFPIYDFLPAKKK as substrate incubated for 40 mins in presence of [gamma33P]ATP by scintillation counting based radiometry assay relative to control.
Assay [19] deals with Activin receptor type-2A (Homo sapiens) (UniProt P27037). The assay is described as follows: Inhibition of human ACTR2 (162 to end residues) assessed as residual activity at 10 uM using casein as substrate incubated for 120 mins in presence of [gamma-33ATP] by scintillation counting based radiometry assay relative to control.
Assay [20] has as its target Tyrosine-protein kinase JAK2 (Homo sapiens) (UniProt O60674). The assay is described as follows: Inhibition of human JAK2 (808 to end residues) assessed as residual activity at 10 uM using KTFCGTPEYLAPEVRREPRILSEEEQEMFRDFDYIADWC as substrate after 40 mins by [gamma-33ATP] radiometric assay relative to control.

Chain of Ephrin type-B receptor 1 (Homo sapiens) (P54762 whole entry): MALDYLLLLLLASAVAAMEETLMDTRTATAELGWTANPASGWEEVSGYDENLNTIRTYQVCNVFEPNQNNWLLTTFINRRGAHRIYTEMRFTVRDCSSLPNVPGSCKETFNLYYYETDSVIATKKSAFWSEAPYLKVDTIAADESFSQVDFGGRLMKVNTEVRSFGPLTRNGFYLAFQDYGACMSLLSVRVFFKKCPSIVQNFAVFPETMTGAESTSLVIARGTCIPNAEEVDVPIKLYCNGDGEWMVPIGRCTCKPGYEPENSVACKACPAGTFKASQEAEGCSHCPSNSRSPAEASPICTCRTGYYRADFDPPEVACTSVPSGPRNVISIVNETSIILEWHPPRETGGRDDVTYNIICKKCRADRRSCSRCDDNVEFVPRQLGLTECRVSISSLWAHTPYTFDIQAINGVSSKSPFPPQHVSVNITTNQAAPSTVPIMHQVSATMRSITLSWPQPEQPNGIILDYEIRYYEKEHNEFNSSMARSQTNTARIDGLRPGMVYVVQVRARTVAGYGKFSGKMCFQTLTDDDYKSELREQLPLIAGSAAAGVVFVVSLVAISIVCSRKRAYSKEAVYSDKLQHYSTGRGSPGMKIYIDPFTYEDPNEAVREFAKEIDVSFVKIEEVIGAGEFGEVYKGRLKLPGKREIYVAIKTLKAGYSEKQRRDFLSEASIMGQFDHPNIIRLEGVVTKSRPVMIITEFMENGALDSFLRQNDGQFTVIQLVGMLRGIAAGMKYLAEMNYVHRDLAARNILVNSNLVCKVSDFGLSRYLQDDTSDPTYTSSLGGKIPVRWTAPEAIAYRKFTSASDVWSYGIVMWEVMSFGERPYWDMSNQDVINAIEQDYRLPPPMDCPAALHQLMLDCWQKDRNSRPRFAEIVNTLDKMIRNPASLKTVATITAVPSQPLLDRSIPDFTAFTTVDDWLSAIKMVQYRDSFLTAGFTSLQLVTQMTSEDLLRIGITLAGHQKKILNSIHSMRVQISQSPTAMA
Chain of Receptor-interacting serine/threonine-protein kinase 2 (Homo sapiens) (O43353 whole entry, the tested form may be a part): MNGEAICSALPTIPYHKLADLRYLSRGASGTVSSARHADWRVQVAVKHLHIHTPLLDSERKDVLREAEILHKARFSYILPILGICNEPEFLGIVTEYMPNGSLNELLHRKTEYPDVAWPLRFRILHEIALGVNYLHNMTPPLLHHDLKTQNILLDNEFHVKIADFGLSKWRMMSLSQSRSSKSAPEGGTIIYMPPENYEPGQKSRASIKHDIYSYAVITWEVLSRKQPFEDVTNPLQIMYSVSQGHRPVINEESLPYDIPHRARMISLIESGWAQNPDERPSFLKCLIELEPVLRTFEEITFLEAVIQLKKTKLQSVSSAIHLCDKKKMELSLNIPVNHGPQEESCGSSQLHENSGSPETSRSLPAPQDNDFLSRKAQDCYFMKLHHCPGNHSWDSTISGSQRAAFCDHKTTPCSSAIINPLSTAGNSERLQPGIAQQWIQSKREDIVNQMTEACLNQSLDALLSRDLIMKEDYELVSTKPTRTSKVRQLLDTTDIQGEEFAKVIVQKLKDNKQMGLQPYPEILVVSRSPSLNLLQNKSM
Chain of Ephrin type-A receptor 7 (Homo sapiens) (Q15375 28-998 limits assumed): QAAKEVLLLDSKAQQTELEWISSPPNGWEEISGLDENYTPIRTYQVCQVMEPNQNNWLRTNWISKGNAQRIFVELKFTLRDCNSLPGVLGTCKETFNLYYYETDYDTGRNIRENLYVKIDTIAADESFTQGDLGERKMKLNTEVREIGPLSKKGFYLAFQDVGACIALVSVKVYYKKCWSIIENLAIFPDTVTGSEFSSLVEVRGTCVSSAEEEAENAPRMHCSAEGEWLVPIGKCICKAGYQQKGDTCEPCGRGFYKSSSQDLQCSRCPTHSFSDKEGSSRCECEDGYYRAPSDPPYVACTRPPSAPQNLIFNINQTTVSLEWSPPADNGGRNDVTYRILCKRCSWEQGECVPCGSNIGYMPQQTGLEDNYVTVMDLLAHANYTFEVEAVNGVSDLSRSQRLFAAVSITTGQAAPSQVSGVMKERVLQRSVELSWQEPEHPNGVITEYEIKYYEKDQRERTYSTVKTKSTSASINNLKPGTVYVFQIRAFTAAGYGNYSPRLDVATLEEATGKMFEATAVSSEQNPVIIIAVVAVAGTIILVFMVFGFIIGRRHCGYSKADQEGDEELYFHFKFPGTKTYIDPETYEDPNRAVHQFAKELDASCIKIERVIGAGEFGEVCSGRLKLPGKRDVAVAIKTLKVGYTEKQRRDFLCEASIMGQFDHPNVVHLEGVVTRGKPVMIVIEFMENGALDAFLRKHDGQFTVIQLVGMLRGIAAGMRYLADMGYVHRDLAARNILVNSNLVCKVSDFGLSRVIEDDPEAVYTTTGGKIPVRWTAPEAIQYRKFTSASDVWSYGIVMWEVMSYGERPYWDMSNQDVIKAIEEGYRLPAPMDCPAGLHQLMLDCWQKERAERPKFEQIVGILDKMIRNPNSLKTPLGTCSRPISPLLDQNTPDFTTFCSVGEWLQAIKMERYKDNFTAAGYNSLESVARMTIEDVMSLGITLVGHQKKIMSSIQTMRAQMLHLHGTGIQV
Chain of Serine/threonine-protein kinase B-raf (Homo sapiens) (P15056 whole entry, the tested form may be a part): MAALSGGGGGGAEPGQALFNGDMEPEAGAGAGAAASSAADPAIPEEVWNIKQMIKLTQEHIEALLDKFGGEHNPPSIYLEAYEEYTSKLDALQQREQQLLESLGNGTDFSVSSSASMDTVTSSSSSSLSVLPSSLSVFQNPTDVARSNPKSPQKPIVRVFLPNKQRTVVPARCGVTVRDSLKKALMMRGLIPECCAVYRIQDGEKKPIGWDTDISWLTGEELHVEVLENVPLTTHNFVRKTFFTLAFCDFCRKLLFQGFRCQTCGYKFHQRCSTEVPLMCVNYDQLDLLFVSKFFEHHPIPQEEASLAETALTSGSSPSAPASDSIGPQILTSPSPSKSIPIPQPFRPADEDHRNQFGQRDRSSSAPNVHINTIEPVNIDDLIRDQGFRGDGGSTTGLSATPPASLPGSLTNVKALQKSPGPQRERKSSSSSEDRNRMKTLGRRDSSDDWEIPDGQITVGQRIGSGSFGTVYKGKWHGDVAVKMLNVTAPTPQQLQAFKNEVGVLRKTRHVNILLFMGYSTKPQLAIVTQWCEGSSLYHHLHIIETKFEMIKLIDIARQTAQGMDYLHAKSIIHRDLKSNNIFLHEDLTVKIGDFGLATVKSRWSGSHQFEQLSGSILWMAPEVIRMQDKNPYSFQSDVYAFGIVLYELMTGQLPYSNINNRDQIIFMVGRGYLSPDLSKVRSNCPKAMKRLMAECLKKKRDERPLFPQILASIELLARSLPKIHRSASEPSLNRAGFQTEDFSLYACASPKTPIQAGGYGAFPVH
Chain of Homeodomain-interacting protein kinase 1 (Homo sapiens) (Q86Z02 whole entry, looked up, the tested form may be a part): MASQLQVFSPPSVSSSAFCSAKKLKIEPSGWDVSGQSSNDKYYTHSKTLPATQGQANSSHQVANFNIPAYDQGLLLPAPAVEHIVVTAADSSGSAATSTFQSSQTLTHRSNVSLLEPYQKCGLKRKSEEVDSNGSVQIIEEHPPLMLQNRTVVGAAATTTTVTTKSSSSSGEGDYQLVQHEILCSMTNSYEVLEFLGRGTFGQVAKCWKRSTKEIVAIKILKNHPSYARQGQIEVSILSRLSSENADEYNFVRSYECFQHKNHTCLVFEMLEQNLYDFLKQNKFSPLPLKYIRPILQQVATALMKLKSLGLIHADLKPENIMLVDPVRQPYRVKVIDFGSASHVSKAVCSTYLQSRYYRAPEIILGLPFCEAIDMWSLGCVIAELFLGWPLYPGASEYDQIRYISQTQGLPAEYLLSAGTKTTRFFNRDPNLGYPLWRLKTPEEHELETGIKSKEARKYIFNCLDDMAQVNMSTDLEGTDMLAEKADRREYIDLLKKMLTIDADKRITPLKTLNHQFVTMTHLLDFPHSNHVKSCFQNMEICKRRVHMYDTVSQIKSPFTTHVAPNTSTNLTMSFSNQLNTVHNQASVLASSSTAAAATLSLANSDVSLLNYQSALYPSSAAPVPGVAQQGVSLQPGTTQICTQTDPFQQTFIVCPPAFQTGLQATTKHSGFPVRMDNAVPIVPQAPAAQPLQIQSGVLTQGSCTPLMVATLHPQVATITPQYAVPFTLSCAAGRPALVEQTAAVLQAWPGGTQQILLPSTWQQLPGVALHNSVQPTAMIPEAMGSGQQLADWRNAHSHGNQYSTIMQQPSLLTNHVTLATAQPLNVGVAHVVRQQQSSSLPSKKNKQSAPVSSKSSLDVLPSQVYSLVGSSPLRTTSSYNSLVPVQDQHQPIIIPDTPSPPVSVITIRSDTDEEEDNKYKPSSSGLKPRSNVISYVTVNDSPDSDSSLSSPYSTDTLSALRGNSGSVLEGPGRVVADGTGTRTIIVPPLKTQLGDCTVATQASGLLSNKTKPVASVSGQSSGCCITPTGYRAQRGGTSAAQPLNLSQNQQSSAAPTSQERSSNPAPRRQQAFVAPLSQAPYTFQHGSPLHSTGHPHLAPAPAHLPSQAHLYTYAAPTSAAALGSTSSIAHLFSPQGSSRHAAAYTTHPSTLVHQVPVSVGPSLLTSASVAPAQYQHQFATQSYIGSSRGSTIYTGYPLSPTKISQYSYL
Chain of G protein-coupled receptor kinase 6 (Homo sapiens) (P43250 whole entry, looked up, the tested form may be a part): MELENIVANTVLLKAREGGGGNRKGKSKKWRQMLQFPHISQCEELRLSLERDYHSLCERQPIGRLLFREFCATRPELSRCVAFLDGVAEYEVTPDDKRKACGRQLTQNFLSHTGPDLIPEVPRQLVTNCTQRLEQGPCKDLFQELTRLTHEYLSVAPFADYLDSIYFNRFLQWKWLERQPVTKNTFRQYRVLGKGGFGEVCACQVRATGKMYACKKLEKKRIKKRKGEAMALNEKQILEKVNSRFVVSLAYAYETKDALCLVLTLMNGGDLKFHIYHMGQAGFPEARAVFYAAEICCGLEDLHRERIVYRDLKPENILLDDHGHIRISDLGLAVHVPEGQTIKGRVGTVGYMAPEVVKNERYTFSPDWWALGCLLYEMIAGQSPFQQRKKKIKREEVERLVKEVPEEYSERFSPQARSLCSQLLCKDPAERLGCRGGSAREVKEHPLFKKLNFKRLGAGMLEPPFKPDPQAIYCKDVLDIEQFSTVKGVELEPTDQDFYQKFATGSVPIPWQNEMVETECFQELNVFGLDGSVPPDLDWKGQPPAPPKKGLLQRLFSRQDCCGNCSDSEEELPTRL

On to `C[C@@H](c1ccccc1)n1nnc2cnc3ccc(-c4cnc5[nH]ccc5c4)cc3c21`, for which the Activity in [1] amounted to 96%; in assay [2], 41%; in assay [3], 23%; in assay [4], 115%; in assay [5], 35%; in assay [7], 55%. Also, the Activity in assay [8] was 91%; in assay [9] it was 7%; in assay [10], 152%; in assay [11] it was 57%; in assay [12], 62%; in [13], 86%. The Activity in assay [15] was 73%; in assay [16], 78%; in [17], 38%; in assay [18] it was 50%; in [19] it was 101%; in [20], 43%. For the same molecule, in the assay with A549 [6], the inhibition entry is “Dose-dependent effect”. Moreover, in the assay with A549 [14], the fold change (FC) stood at 13.5.

(Values after ChEMBL document CHEMBL4334471, “Discovery of 1,8-disubstituted-[1,2,3]triazolo[4,5-c]quinoline derivatives as a new class of Hippo signaling pathway inhibitors” (Bioorg Med Chem Lett, 2019).)
